Source: ChEMBL document CHEMBL1130123, “Optimization of 3-(1H-indazol-3-ylmethyl)-1,5-benzodiazepines as potent, orally active CCK-A agonists” (J Med Chem, 1997)

Tests used:
[1] = organism: Cavia porcellus; test: In vitro functional efficacy relative to CCK-8 in inducing contraction of the isolated guinea pig gallbladder (GPGB) at a 1 uM concentration.
How it was run: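 Isolated guinea pig gallbladder, ligand 1 μM, 30 min at 37 °C; maximal contraction expressed relative to CCK-8 (1 μM) = 100%; values ± 5%.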

[2] = molecular target: T1, Gastrin/cholecystokinin type B receptor (Homo sapiens, UniProt P32239); test: In vitro for binding affinity against human cholecystokinin type B receptor.
T1 sequence (P32239 whole entry): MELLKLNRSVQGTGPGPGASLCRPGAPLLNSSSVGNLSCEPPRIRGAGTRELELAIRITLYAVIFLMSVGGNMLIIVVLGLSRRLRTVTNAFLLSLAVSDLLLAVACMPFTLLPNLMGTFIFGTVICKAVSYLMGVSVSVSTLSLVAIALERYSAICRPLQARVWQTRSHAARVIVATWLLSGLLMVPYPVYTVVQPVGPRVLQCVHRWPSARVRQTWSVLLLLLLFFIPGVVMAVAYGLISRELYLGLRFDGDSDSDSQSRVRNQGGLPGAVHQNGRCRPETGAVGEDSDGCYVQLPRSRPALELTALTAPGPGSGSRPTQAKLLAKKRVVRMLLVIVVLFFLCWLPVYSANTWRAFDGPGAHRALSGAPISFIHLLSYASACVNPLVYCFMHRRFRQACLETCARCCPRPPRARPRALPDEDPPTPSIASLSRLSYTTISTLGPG

[3] = molecular target: T2, Cholecystokinin receptor type A (Homo sapiens, UniProt P32238); test: In vitro for binding affinity against human cholecystokinin type A receptor.
T2 sequence (P32238 whole entry): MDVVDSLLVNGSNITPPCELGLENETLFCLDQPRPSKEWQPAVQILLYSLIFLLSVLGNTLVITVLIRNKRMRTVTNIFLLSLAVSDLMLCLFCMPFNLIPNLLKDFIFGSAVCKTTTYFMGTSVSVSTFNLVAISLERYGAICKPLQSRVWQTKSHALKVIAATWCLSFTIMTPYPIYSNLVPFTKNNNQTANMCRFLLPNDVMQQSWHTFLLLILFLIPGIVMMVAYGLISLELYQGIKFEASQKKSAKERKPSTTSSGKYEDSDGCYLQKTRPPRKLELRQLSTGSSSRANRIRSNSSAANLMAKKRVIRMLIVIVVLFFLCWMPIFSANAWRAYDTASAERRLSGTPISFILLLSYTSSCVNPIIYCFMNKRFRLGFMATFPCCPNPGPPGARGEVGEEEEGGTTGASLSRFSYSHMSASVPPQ

[4] = organism: Cavia porcellus; test: In vitro functional agonist activity in the isolated guinea pig gall bladder, concentration at which 50% of the maximal contraction observed was reported.; conditions: read-out: ED50 (the source's name)
[5] = Total body clearance at an intravenous dose of 6.5 mg/kg in rat; assay type: ADME, organism-based; set-up: dose 6.5 mg/kg, route intravenous; conditions: in vivo
[6] = Maximum concentration at an intravenous dose of 6.5 mg/kg in rat; assay type: ADME, organism-based; set-up: dose 6.5 mg/kg, route intravenous; conditions: in vivo
[7] = Maximum concentration at an peroral dose of 6.2 mg/kg in rat; assay type: ADME, organism-based; set-up: dose 6.2 mg/kg, route oral; conditions: in vivo, po
[8] = Oral bioavailability in Long-Evans rats at an peroral dose of 6.5 mg/kg; assay type: ADME, organism-based; conditions: rat, in vivo
[9] = Half life period at an intravenous dose of 6.5 mg/kg in rat; assay type: ADME, organism-based; set-up: dose 6.5 mg/kg, route intravenous; conditions: in vivo
[10] = Volume of distribution at steady state at an intravenous dose of 6.5 mg/kg in rat; assay type: ADME, organism-based; set-up: dose 6.5 mg/kg, route intravenous; conditions: in vivo, read-out: Vss
[11] = test system: Mus musculus; test: Intraperitoneal dose that produces a half maximal response in mouse gall bladder emptying assay (in vivo); assay type: functional; conditions: ip
[12] = test system: Mus musculus; test: Maximal response at 1 nmol/kg peroral dose; assay type: functional
[13] = test system: Mus musculus; test: Peroral dose that produces a half maximal response in mouse gall bladder emptying assay (in vivo); assay type: functional; conditions: po
[14] = test system: Mus musculus; test: Maximal response at 1 nmol/kg intraperitoneal dose; assay type: functional
[15] = test system: Rattus norvegicus; test: Maximal response at 0.5 umol/kg intraperitoneal dose; assay type: functional
[16] = test system: Rattus norvegicus; test: Anorectic potency in rat was tested and intraperitoneal dose that produces a half maximal response (in vivo); assay type: functional; conditions: ip
[17] = test system: Mus musculus; test: maximal response at 1 nmol/kg peroral dose; assay type: functional

Row | SMILES | Max [1] | IC50 [2] | IC50 [3] | EC50 [4] | further results
1 | COc1ccc(N(C(=O)CN2C(=O)C(Cc3cc(-c4ccccc4)[nH]n3)C(=O)N(c3ccccc3)c3ccccc32)C(C)C)cc1 (stereo not given) | 20% |  |  |  | 
2 | COc1ccc(N(C(=O)CN2C(=O)C(Cc3cc(C)[nH]n3)C(=O)N(c3ccccc3)c3ccccc32)C(C)C)cc1 (stereo not given) | 20% |  |  |  | 
3 | COc1ccc(N(C(=O)CN2C(=O)C(Cc3n[nH]c4cccnc34)C(=O)N(c3ccccc3)c3ccccc32)C(C)C)cc1 (stereo not given) | 40% |  |  |  | 
4 | COc1ccc(N(C(=O)CN2C(=O)C(Cc3n[nH]c4cccc(F)c34)C(=O)N(c3ccccc3)c3ccccc32)C(C)C)cc1 (stereo not given) | 100% | 1700 nM | 17.4 nM | 70 nM | 
5 | COc1ccc(N(C(=O)CN2C(=O)C(Cc3noc4ccccc34)C(=O)N(c3ccccc3)c3ccccc32)C(C)C)cc1 (stereo not given) | 80% | 174000 nM | 89.1 nM | 130 nM | 
6 | COc1ccc(N(C(=O)CN2C(=O)C(Cc3nsc4ccccc34)C(=O)N(c3ccccc3)c3ccccc32)C(C)C)cc1 (stereo not given) | 30% |  |  |  | 
7 | COc1ccc(N(C(=O)CN2C(=O)C(Cc3n[nH]c4c(F)cccc34)C(=O)N(c3ccccc3)c3ccccc32)C(C)C)cc1 (stereo not given) | 90% | 1050 nM |  | 20 nM | 
8 | COc1ccc(N(C(=O)CN2C(=O)C(C)(Cc3nn(C)c4ccccc34)C(=O)N(c3ccccc3)c3ccccc32)C(C)C)cc1 (stereo not given) | 60% |  | 38.9 nM | 240 nM | clearance [5]: 31 mL/min/kg; Cmax [6]: 3270 ng/mL; Cmax [7]: 20 ng/mL; bioavailability [8]: 4%; half-life [9]: 7.5 h; Vd [10]: 11.1 L/kg; ED50 [11]: 0.01 µmol/kg; Max [12]: 75%; ED50 [13]: 0.45 µmol/kg
9 | CSCC[C@H](NC(=O)[C@H](Cc1ccc(OS(=O)(=O)O)cc1)NC(=O)[C@@H](N)CC(=O)O)C(=O)NCC(=O)N[C@@H](Cc1c[nH]c2ccccc12)C(=O)N[C@@H](CCSC)C(=O)N[C@@H](CC(=O)O)C(=O)N[C@@H](Cc1ccccc1)C(N)=O [SINCALIDE] |  |  |  |  | Max [14]: 95%; Max [15]: 95%; ED50 [16]: 0.03 µmol/kg
10 | COc1ccc(N(C(=O)CN2C(=O)C(Cc3n[nH]c4ncccc34)C(=O)N(c3ccccc3)c3ccccc32)C(C)C)cc1 (stereo not given) | 90% | 11200 nM | 112 nM | 40 nM | 
11 | COc1cccc(N(C(=O)CN2C(=O)C(Cc3n[nH]c4ccccc34)C(=O)N(c3ccccc3)c3ccccc32)C(C)C)c1 (stereo not given) | 90% | 191 nM | 479 nM | 70 nM | 
12 | COc1ccccc1N(C(=O)CN1C(=O)C(Cc2n[nH]c3ccccc23)C(=O)N(c2ccccc2)c2ccccc21)C(C)C (stereo not given) | 40% | 129 nM |  | 830 nM | 
13 | COc1ccc(N(C(=O)CN2C(=O)C(Cc3[nH]nc4c3CCCC4)C(=O)N(c3ccccc3)c3ccccc32)C(C)C)cc1 (stereo not given) | 80% | 2950 nM | 129 nM | 300 nM | 
14 | COc1ccc(N(C(=O)CN2C(=O)C(Cc3csc4ccccc34)C(=O)N(c3ccccc3)c3ccccc32)C(C)C)cc1 (stereo not given) | 50% |  |  |  | 
15 | CC(C)N(C(=O)CN1C(=O)C(Cc2n[nH]c3ccccc23)C(=O)N(c2ccccc2)c2ccccc21)c1ccc(F)cc1 (stereo not given) | 100% | 479 nM | 138 nM | 60 nM | 
16 | COc1ccc(N(C(=O)CN2C(=O)C(Cc3n[nH]c4cc(F)ccc34)C(=O)N(c3ccccc3)c3ccccc32)C(C)C)cc1 (stereo not given) | 100% | 589 nM | 29.5 nM | 40 nM | 
17 | CC(C)N(C(=O)CN1C(=O)C(Cc2n[nH]c3ccccc23)C(=O)N(c2ccccc2)c2ccccc21)c1ccc2c(c1)OCO2 (stereo not given) | 100% | 724 nM | 355 nM | 20 nM | 
18 | COc1ccc(N(C(=O)CN2C(=O)C(C)(Cc3cn(C)c4ccccc34)C(=O)N(c3ccccc3)c3ccccc32)C(C)C)cc1 (stereo not given) | 40% |  | 17.8 nM |  | 
19 | COc1ccc(N(C(=O)CN2C(=O)C(Cc3c[nH]c4ccccc34)C(=O)N(c3ccccc3)c3ccccc32)C(C)C)cc1 (stereo not given) |  |  |  |  | ED50 [11]: 0.0038 µmol/kg; Max [14]: 90%; Max [12]: 74%; ED50 [13]: 0.1 µmol/kg
20 | COc1ccc(N(C(=O)CN2C(=O)C(Cc3c[nH]c4ccccc34)(OC)C(=O)N(c3ccccc3)c3ccccc32)C(C)C)cc1 (stereo not given) | 60% | 29500 nM | 13.8 nM | 150 nM | Max [14]: 84%; Max [12]: 54%
21 | COc1ccc(N(C(=O)CN2C(=O)C(Cc3nn(C)c4ccccc34)C(=O)N(c3ccccc3)c3ccccc32)C(C)C)cc1 (stereo not given) |  |  |  |  | ED50 [11]: 0.0008 µmol/kg; Max [14]: 83%; Max [12]: 84%; ED50 [13]: 0.03 µmol/kg; Max [15]: 98%; ED50 [16]: 0.22 µmol/kg
22 | COc1ccc(N(C(=O)CN2C(=O)C(Cc3coc4ccccc34)C(=O)N(c3ccccc3)c3ccccc32)C(C)C)cc1 (stereo not given) | 40% |  |  |  | 
23 | O=C1C(Cc2n[nH]c3ccccc23)C(=O)N(c2ccccc2)c2ccccc2N1CC(=O)N(c1ccccc1)C1CC1 (stereo not given) | 70% | 25.1 nM | 525 nM | 20 nM | 
24 | COc1ccc(N(C(=O)CN2C(=O)C(Cc3n[nH]c4ccc(F)cc34)C(=O)N(c3ccccc3)c3ccccc32)C(C)C)cc1 (stereo not given) | 90% | 2510 nM | 42.7 nM | 40 nM | 
25 | CC(C)N(C(=O)CN1C(=O)C(Cc2n[nH]c3ccccc23)C(=O)N(c2ccccc2)c2ccccc21)c1ccc(C(F)(F)F)cc1 (stereo not given) | 80% | 1660 nM | 661 nM | 230 nM | 
26 | COc1ccc(N(C(=O)CN2C(=O)C(Cc3n[nH]c4ccccc34)C(=O)N(c3ccccc3)c3ccccc32)C2CCCC2)cc1 (stereo not given) | 90% | 776 nM | 17 nM | 40 nM | 
27 | COc1ccc(N(C(=O)CN2C(=O)C(C)(Cc3c[nH]c4ccccc34)C(=O)N(c3ccccc3)c3ccccc32)C(C)C)cc1 (stereo not given) |  |  |  |  | ED50 [11]: 0.0008 µmol/kg; Max [14]: 91%; Max [17]: 46%; ED50 [13]: 0.38 µmol/kg
28 | CC(C)(C)N(C(=O)CN1C(=O)C(Cc2n[nH]c3ccccc23)C(=O)N(c2ccccc2)c2ccccc21)c1ccccc1 (stereo not given) | 90% |  | 891 nM | 110 nM | 
